The sample as a whole holds a higher share of hits than the screen did.
Lung fibro prol: blocks proliferation of human lung fibroblasts. hit rate 1.1% among 85,000. viability, % at 10 µM. LL 47 human lung fibroblast viability, ATP luminescence; stronger effect = lower value;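 active means viability at or below 50% in the single dose screen; inactive means viability above 50%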;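 further: compound exposure lasted 72 h before the ATP readout; 100% = median luminescence of untreated cell-only wells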
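material = human LL 47 lung fibroblast cells | dosing = compounds added from tenfold dosing solution, 0.1% DMSO final | timing = overnight cell rest, 72 h compound treatment at 37 °C | measured by = CellTiter-Glo luminescence measuring cellular ATP | evaluation = % viability versus median cells-only luminescence | control set = cell-only wells, no compound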
HCT116 bCat-KO: beta-catenin-lacking colon tumor cell growth suppression; HCT116 beta-catenin knockout viability, CellTiter-Glo, 60 h; stronger effect = lower value; viability, % at 10 µM; hit rate 1.5% among 140,000; AID 818;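 active means viability at or under a set limit, the compound median less 4 SD, cut at about 6% in these data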;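 further: 0% = Hyamine 1622 control at 20 µM and 100% = untreated cell control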
H69AR growth 86K: blocks growth of human H69AR lung tumor cells; H69AR lung tumor viability, ATP luminescence, 72 h; stronger effect = lower value; viability, % at 10 µM; hit rate 6% among 85,000;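 active means viability at or below 40%; inactive means viability above 40%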;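 further: multidrug resistant small cell line overexpressing MRP-1 efflux transporter; 100% = mean luminescence of untreated control wells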
HCT116 PTEN-null: PTEN-deleted cell growth suppression. HCT116 PTEN-null viability, CellTiter-Glo, 60 h; stronger effect = lower value. viability, % at 10 µM. hit rate 1.2% among 140,000. AID 827;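 active means viability at or below a set limit, 4 SD under the median of all tested compounds, cut at about 3.7% in these data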;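 further: PTEN knockout HCT116 line with beta catenin targeted HCT116 as companion control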
HUVEC prolif 384: human endothelial cell proliferation inhibition; HUVEC proliferation, CellTiter-Glo luminescence, 72 h; stronger effect = lower value; viability, % at 10 µM (by protocol); hit rate 1.1% among 86,000;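 active means viability at or below 30%; inactive means viability above 30%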;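 further: 100% = median luminescence of DMSO-only cell control wells on each plate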
Active calls of the source: *; . = no result given.

SMILES	Lung fibro prol	HCT116 bCat-KO	H69AR growth 86K	HCT116 PTEN-null	HUVEC prolif 384
COc1cccc2[nH]c3c(N4CCN(Cc5ccc6c(c5)OCO6)CC4)ncnc3c12	96.7	71.5	39.8*	69.6	61.1
CC(=O)C1=C(C)NC(SCC(=O)c2ccc(Cl)cc2)=C(C#N)C1c1ccco1 (stereo unspecified)	.	55.5	28.7*	49.5	63.2
O=C(O)C(=O)/C(=C\c1cccc2ccccc12)c1ccc2ccccc2n1	92.0	68.3	18.1*	62.3	67.8
CN(C(=O)Nc1ccccc1)C1CCS(=O)(=O)C1 (stereo unspecified)	114.2	90.5	89.5	100.0	91.7
COc1ccc(C(=O)N=c2sc3c(C)ccc(OC)c3n2C)cc1	.	73.8	.	63.9	.
c1ccc(CN2CCC(Nc3nc(-c4ccccc4)nc4ccccc34)CC2)cc1	5.4*	1.6*	2.1*	1.6*	4.0*
CSc1ccc(-c2nnn(CC(=O)NCc3ccccc3)n2)cc1	92.0	53.7	25.1*	49.5	70.1
Cc1ccc(OCC(=O)N2CCN(C(=O)Cc3ccccc3)CC2)cc1	101.8	97.0	104.9	93.2	103.3
O=C(Nc1ncnc2sc3c(c12)CCCCC3)c1ccc(F)cc1	74.3	54.8	39.6*	56.9	81.3
CN1CCN(Cc2cc(COCc3ccccc3)c3cccnc3c2O)CC1	2.8*	1.1*	1.8*	0.8*	70.8
O=C(Nc1ccc(Cl)cc1)Nc1nc(-c2sccc2Br)cs1	.	3.8*	.	12.7	.
CCOC(=O)N1CCN(C(=O)c2ccc3c(=O)n(CCC4=CCCCC4)c(=O)[nH]c3c2)CC1	88.8	81.9	39.0*	86.9	85.1
CN1CCN(c2nc3ccccc3nc2C(C#N)C(=O)OC2CCCCC2)CC1 (stereo unspecified)	70.7	51.9	19.4*	50.4	3.7*
COc1ccc(-c2c[n+]3c(n2-c2ccccc2)CCCCC3)cc1	.	30.7	.	42.7	.
O=C(Nc1ccc(Cl)c(Cl)c1)C1CC(=O)N(c2ccc(Br)cc2)C1 (stereo unspecified)	102.5	37.6	9.0*	44.4	53.6
CON(c1nc(Cl)nc(N(C)C)n1)S(=O)(=O)c1ccccc1Cl	90.7	85.6	21.5*	89.6	90.3
C=C(C)CNC(=S)Nc1sc2c(c1C(=O)OCC)CC(C)(C)OC2	.	86.0	.	95.3	.
Cn1c(NCc2ccccc2)nc2c1c(=O)n(Cc1ccc(Br)cc1)c(=O)n2C	99.1	55.3	90.8	.	80.1
Nc1oc2ccccc2c(=O)c1C=O	.	83.5	.	86.0	.
O=c1oc2ccccc2c(Nc2ccc(O)cc2)c1[N+](=O)[O-]	99.5	47.9	80.9	57.7	96.5
CC1(C)Cc2c(sc3nc(-c4ccccc4)n(N)c(=O)c23)CO1	99.5	81.9	93.6	89.2	114.1
COc1ccc2c(c1)CCc1c(C(=O)NCCCn3ccnc3)noc1-2	107.5	82.2	1.5*	92.2	92.8
O=C(NCC12CC3CC(CC(C3)C1)C2)c1cc2n(n1)C(C(F)(F)F)CC(c1ccco1)N2 (stereo unspecified)	78.0	34.8	34.1*	32.9	55.1
COc1ccc(-c2cc(=O)[nH]c(NCc3ccccc3)n2)cc1	90.7	39.6	85.0	39.3	82.8
CSc1nnc2c3c4c(sc3nc(-n3nc(C)cc3C)n12)COC(C)(C)C4	107.0	68.2	74.4	67.7	91.9
SMILES	Lung fibro prol	HCT116 bCat-KO	H69AR growth 86K	HCT116 PTEN-null	HUVEC prolif 384
COc1ccc(S(=O)(=O)CCC(=O)Nc2ccc(OC)cc2OC)cc1	97.3	92.1	84.1	91.8	94.0
COc1cccc(-c2nc(NCCN3CCOCC3)c3ccccc3n2)c1O	78.7	38.3	8.3*	41.7	68.3
CCc1ccc(/C=c2\s/c(=C\C(=O)C(C)(C)C)[nH]c2=O)cc1	83.7	46.1	14.1*	42.8	47.3
COC(=O)c1ccc2c(=O)n(Cc3ccc4c(c3)OCO4)c(SCC(=O)N3CCCC3)nc2c1	118.9	.	2.5*	.	88.4
COC(=O)c1cc(=O)n(CCc2ccccc2)c(=Nc2ccc(F)cc2)s1	88.2	10.0	1.3*	7.7	54.1
CCOC(=O)c1c(NC(=O)CN2CCCCC2)sc2c1CCCC2O (stereo unspecified)	91.7	70.0	20.2*	76.0	72.8
CC1(C)CC(=O)C=C(NCc2ccc(Cl)c(Cl)c2)C1	.	77.8	.	74.6	.
CCOC(=O)c1nnn(-c2nonc2N)c1COc1cc(C)c(Cl)c(C)c1	102.1	.	23.7*	.	99.4
O=C(/C=C/c1cccs1)Nc1cccc(NC(=O)/C=C/c2cccs2)n1	.	35.9	.	28.7	.
CCOc1cc2c3c(c1)C1(C(=O)N3C(C)(C)C=C2C)C(C#N)=C(N)Oc2cc(O)ccc21 (stereo unspecified)	82.5	49.4	33.3*	40.8	45.8
CCNC(=O)c1c(C)[nH]c(C(=O)OCC)c1C	112.4	95.4	92.8	96.9	98.7
NC(=O)CC[C@H](NC(=O)OCc1ccccc1)C(=O)OCc1ccc(Cl)cc1	.	93.1	.	105.2	.
COc1ccc(C2=Nn3c(nnc3-c3ccncc3)SC2)cc1	87.5	77.5	61.2	73.4	62.8
CCOC(=O)c1[nH]c(C)c(C(=O)OCCN2C(=O)c3ccccc3C2=O)c1C	101.2	94.1	33.9*	98.9	79.3
CC(C)Sc1nc2c(cnn2-c2ccccc2)c(=O)[nH]1	92.0	92.9	86.0	104.4	79.2
O=C(/C=C/c1cn(CC(O)CN2CCCCCC2)c2ccccc12)c1cccs1 (stereo unspecified)	.	1.2*	.	1.9*	.
Cc1cccc(NC(=S)N/N=C/c2ccc([N+](=O)[O-])s2)c1	.	1.0*	.	0.8*	.
CC(CNC(=O)C(=O)NC(C)CCc1ccccc1)Cc1ccccc1 (stereo unspecified)	.	57.9	.	35.9	.
S=c1[nH]nc(-c2ccccn2)n1/N=C/c1ccc(Br)s1	.	90.5	.	88.2	.
O=C(/C=C(\O)c1ccc(Cl)cc1)C(=O)NNC(=O)C(O)(c1ccccc1)c1ccccc1	95.9	93.7	24.0*	93.5	73.2
O=c1[nH]c(NCc2ccco2)nnc1Cc1ccccc1Cl	77.3	30.1	30.3*	36.9	48.4
Cc1cc(N2CCCC2=O)cc(C)c1S(=O)(=O)NCCOc1ccc(C(C)(C)C)cc1	95.5	22.1	33.0*	25.2	79.4
COC(=O)c1ccccc1NC(=O)c1cc(-c2cccs2)on1	90.5	16.9	10.5*	10.2	25.3*
O=C(CSc1nnc(-c2cccnc2)n1Cc1ccccc1)NCc1ccccc1	99.4	81.8	86.2	95.3	92.6
COc1cc(/C=N/NC(=O)C2C3CCCCC32C)cc(Br)c1O (stereo unspecified)	.	89.4	.	93.1	.
SMILES	Lung fibro prol	HCT116 bCat-KO	H69AR growth 86K	HCT116 PTEN-null	HUVEC prolif 384
COc1ccc(OC)c(Nc2cc(-c3ccccc3)nc(N)n2)c1	63.7	13.2	25.1*	13.0	43.6
CCOC(=O)c1nc(S(C)(=O)=O)ncc1N1CCOCC1	97.0	86.0	91.0	88.2	92.7
Oc1ccc(CN2CCc3ccccc3C2)c2cccnc12	13.2*	2.1*	38.2*	1.7*	44.0
CCOC(=O)C1=NN(C(=O)Nc2cccc(C(F)(F)F)c2)C2C(=O)N(c3cccc(C(F)(F)F)c3)C(=O)C12 (stereo unspecified)	.	103.2	.	102.1	.
Cc1cccc(-n2cnc3cc(C(=O)N4CCc5ccccc54)ccc32)c1	.	91.0	.	101.9	.
O=C(NCc1ccccc1)C(=O)NCC1COc2ccccc2O1 (stereo unspecified)	56.0	24.1	28.9*	24.2	53.9

Source: PubChem BioAssay (SRMLSC)
